Shown are actives, neighbours in structure and some others; about 2% of the full set was active somewhere.
IMP-1 inhibitor – blocks Pseudomonas aeruginosa IMP-1 metallo-beta-lactamase | 0.45% of 290,000 active | purified IMP-1, nitrocefin hydrolysis, epi-absorbance fluorescence | AID 1556 | inhibition, % at 5.6 µM;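 active = inhibition above the mean plus 3 SD of all compounds in the same screening run, cut at about 4.5% in these data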;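 note: 0% = IMP-1 with DMSO and 100% = DMSO wells lacking enzyme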
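system = purified recombinant IMP-1 beta-lactamase | amount = 0.2 nM IMP-1, as dispensed | medium = HEPES buffer pH 7.1 with ZnSO4 and Brij 35 | times = 25 °C, 15 min preincubation, 25 min reaction | detection = plate fluorescence quenching by hydrolysis product, ex 480/em 530 nm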
PLCg1 inh – blocks human PLC-gamma1 enzyme activity; inhibition, % at 12.2 µM; AID 720700; purified PLC-gamma1, fluorogenic substrate, fluorescence; 0.84% of 370,000 active; in the data active = inhibition above about 9.5%
PvdQ acylase – blocks Pseudomonas aeruginosa PvdQ acylase activity; purified PvdQ acylase, fluorescence plate reader; inhibition, % at 10 µM; 0.063% of 340,000 active; in the data active = inhibition above about 30%, passing the limit was not always enough;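 note: 0% = vehicle neutral wells and 100% = reference inhibitor wells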
PLC-beta3 inh – inhibitors of human phospholipase C beta3; Q01970; Purified PLC-beta3, fluorogenic substrate, fluorescence; inhibition, % at 12.2 µM; 0.18% of 370,000 active;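 note: 0% = median of compound wells on plate and 100% = full blocker control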
VIM-2 inhibitor – blocks Pseudomonas aeruginosa VIM-2 metallo-beta-lactamase | purified VIM-2, nitrocefin hydrolysis, epi-absorbance fluorescence | inhibition, % at 5.6 µM | 0.89% of 290,000 active | AID 1527;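 active = inhibition above the mean of all tested compounds plus 3 SD, cutoff set per screening run, cut at about 7.5% in these data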;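 note: red hydrolysis product quenches plate fluorescence so inhibitors raise well fluorescence; 0% = enzyme with DMSO and 100% = DMSO without enzyme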
PLCg1 ctr – inhibits human PLC-gamma1 in PLC-beta3 counter-screen; shares compounds with PLCg1 inh; purified PLC-gamma1, fluorogenic substrate, fluorescence; inhibition, % at 12.3 µM; 3.1% of 3,300 active; AID 743258; in the data active = inhibition above about 9.5%
PLCb3 confirm – human PLC-beta3 inhibition, confirmation; shares compounds with PLCg1 inh; purified PLC-beta3, fluorogenic substrate fluorescence; inhibition, % at 12.3 µM; 1% of 3,300 active; AID 743261
* = called active by the depositor; . = no result shown. Cut-off read from the data, not from the text of the source, unless noted: active = inhibition above about 11%; inactive = the rest.

SMILES	IMP-1 inhibitor	PLCg1 inh	PvdQ acylase	PLC-beta3 inh	VIM-2 inhibitor	PLCg1 ctr	PLCb3 confirm
O=C(Nc1cccc(S(=O)(=O)c2cccc(NC(=O)c3ccco3)c2)c1)c1ccco1	-2	15*	-10	10	-2	-12	-8
CC(=O)NS(=O)(=O)c1ccc(N=NN2CCOCC2)cc1	-3	9.8*	-8	11*	-2	-2	0
CCOc1cc2c(cc1C=O)OC(C)C2 (stereo unspecified)	0	-147	5	-221	2	.	.
O=C(Nc1ccccc1N1CCCC1)c1cccc(F)c1	-3	-2	-17	-3	-2	.	.
Fc1ccc(-[n+]2nc(Nc3ccccc3)sc2-c2c(Cl)cccc2Cl)cc1	-4	11*	-73	15*	-3	4	-18
CCOc1ccc2nc(C)cc(Nc3cccc([N+](=O)[O-])c3)c2c1	-1	11*	-11	8	7	-2	-1
C=CCN1[C@@H](Cc2ccccc2)COc2cccc(N3CCCC3)c2S1(=O)=O	.	-1	.	-7	.	.	.
CC1(C)Oc2ccc3ccc(=O)oc3c2-c2cnoc21	-3	-27	10	-39	-2	.	.
CCCOc1ccc(/C=N\NC(=O)CCc2n[nH]c(=O)[nH]c2=O)cc1OC	-3	11*	-8	13*	-1	-8	-1
Cc1ccc(-n2c(SCC(=O)Nc3ccccc3-c3ccccc3)nnc2-c2cccnc2)cc1	.	4	.	1	.	.	.
O=C(N[C@H](C(=O)N1CCC[C@H]1C(=O)NCCc1ccccc1Cl)c1ccccc1)c1cccs1	.	5	.	3	.	.	.
CC1Cc2nc(SCC(=O)Nc3ccc(F)cc3F)n(C)c(=O)c2S1 (stereo unspecified)	-2	13*	-12	7	-2	-7	-4
N=c1c2c(ccn1CCCCc1ccccc1)Oc1ccc3ccccc3c1C2c1ccccc1 (stereo unspecified)	.	1	.	1	.	.	.
COc1cccc(CNCCO)c1OCc1ccccc1Cl	-2	11*	-20	3	-2	-4	-4
O=[N+]([O-])c1ccc(Sc2ncccn2)c([N+](=O)[O-])c1	0	12*	-8	2	2	10*	8
CCOc1cc(CNCC2CCCN2CC)cc(Cl)c1OC (stereo unspecified)	-5	12*	1	1	-5	-1	-1
CC(C)CSc1nnc(-c2ccco2)n1C	.	1	.	3	.	.	.
Cc1cccc(NC(=O)CC2SC(=NC3CCCCC3)NC2=O)c1 (stereo unspecified)	-1	-16	-12	-8	0	.	.
Cc1nc(C(F)(F)F)ccc1C(=O)N1CCCCCC1(C)C(=O)NCC(C)C (stereo unspecified)	.	16*	.	7	.	-3	3
CC(C)CN(CC(C)C)C(=O)c1ccc2c(c1)NC(=O)C(C)(C)O2	.	-4	.	-1	.	.	.
CN(C)C(=O)CSc1nnc(CCN)o1	-5	13*	-2	5	-3	-5	-3
CCOC(=O)n1c(=O)n(Cc2ccc(Cl)cc2Cl)c2ccccc21	-1	10*	-9	4	-6	-1	-3
O=C(CC1CCCC1)N1CC[C@H]2[C@H](CCCN2Cc2ccc(F)cc2)C1	.	3	.	3	.	.	.
Cc1cc(NC(=O)c2ccco2)no1	-4	18*	-11	5	-4	-3	1
Nc1c(/C=C2/C=CC(=O)C(O)=C2)c(=O)nc2sc(CC(=O)N3CCOCC3)nn12	.	-49	1	-79	.	.	.
SMILES	IMP-1 inhibitor	PLCg1 inh	PvdQ acylase	PLC-beta3 inh	VIM-2 inhibitor	PLCg1 ctr	PLCb3 confirm
O=C(Nc1ccc(F)c(C(F)(F)F)c1)Nc1nnc(-c2ccncc2)s1	.	-1	.	-11	.	.	.
COc1ccc(OCc2cc(C(=O)NC(C)Cn3cncn3)no2)c(Cl)c1 (stereo unspecified)	1	11*	6	-8	2	-9	-7
CC(=O)Nc1ccc(OCC(C)CN2CCC(C(O)(c3ccccc3)c3ccccc3)CC2)cc1 (stereo unspecified)	.	2	.	2	.	.	.
Cc1ccccc1Cn1cc(COC(=O)NCC(C)C)nn1	.	3	.	2	.	.	.
C[C@@H]1CC(=O)NN=C1c1ccc(NN=C(C#N)C#N)cc1	.	1	.	-37	.	.	.
COC(=O)[C@]12C[C@H](CC(=O)NCc3cccc(C(F)(F)F)c3)C(=O)N(Cc3ccc4c(c3)OCO4)C1=C[C@H](C(C)C)O[C@@H]2C1CC1	.	-1	.	3	.	.	.
CC(=O)N1CCCc2cc(S(=O)(=O)N(C)Cc3ccccc3)ccc21	-3	9.8*	-8	4	-5	-3	4
Cc1c(-c2nnc(SCC(=O)O)n2-c2ccccc2Br)nnn1-c1ccccc1	-2	14*	8	2	-2	-7	-27
CCn1cc(C(=O)O)c(=O)c2ccc(C)nc21	-2	10*	3	3	-3	-5	-6
O=C(O)c1cccc2c1C(=O)c1ccccc1C2=O	-1	2	8	-6	3	.	.
Cc1ccc(NC(=O)c2ccc(CS(=O)(=O)Cc3ccccc3C)o2)cc1C	.	-4	.	-4	.	.	.
CC(C)CNC(=O)C1(C)CCCCCN1C(=O)c1cc2ccccc2s1 (stereo unspecified)	.	14*	.	7	.	-5	2
CCOC(=O)Cn1cc(CN2CCS(=O)(=O)N(Cc3ccc(Cl)cc3)C(C(=O)OC)C2)nn1 (stereo unspecified)	.	2	.	-1	.	.	.

Compound activity from PubChem.
